According to ChEMBL document CHEMBL1150966, “New iridoids from the medicinal plant Barleria prionitis with potent activity against respiratory syncytial virus” (J Nat Prod, 1998):
In brackets after ≈: the same amount, converted by molar mass. Activity calls are given as the source filed them. The rule behind the calls is not given here.

Legend:
[1] = Selectivity index, ratio of IC50 for human Hep2 cells to EC50 for respiratory syncytial virus A2; type: toxicity, cell-based, HEp-2; conditions: for selectivity ratio: Hep2 cells, read-out: Ratio IC50/EC50
In short: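 The selectivity index is IC50/EC50. The IC50 is for Hep-2 cytotoxicity and the EC50 is for RSV A2 CPE inhibition, both in µg/mL from the same CPE assay conditions.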

[2] = test system: Respiratory syncytial virus; test: Antiviral activity against respiratory syncytial virus A2 in human Hep2 cells assessed as inhibition of virus-induced cytopathic effect; type: functional, organism-based; conditions: HEp-2
In short: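 Cell-based viral cytopathic effect (CPE) assay with RSV strain A2 in Hep-2 cells. Antiviral activity is expressed in µg/mL as the 50% effective concentration (EC50).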

[3] = Cytotoxicity against human Hep2 cells; type: cell-based, HEp-2; conditions: for IC50: Homo sapiens, HEp-2
In short: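 Cytotoxicity to Hep-2 cells was measured under the same conditions as the viral CPE assay. It is reported in µg/mL as the 50% inhibitory concentration (IC50).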

EC50 [2] [µg/mL]	Compound	selectivity ratio [1]	IC50 [3] [µg/mL]	Activity ([1]; hep-2)	Activity [2]	Activity ([3]; human, hep-2)
2.46 (≈ 4.14 µM)	COC(=O)C1=CO[C@@H](O[C@@H]2O[C@H](CO)[C@@H](O)[C@H](O)[C@H]2O)[C@H]2[C@@H]1[C@H](OC(=O)/C=C\c1ccc(O)cc1)C[C@]2(C)OC(C)=O	17	42 (≈ 70.6 µM)	–	–	–
–	C[C@@H]1O[C@@H](O[C@@H]2[C@@H](O)[C@H](OCCc3ccc(O)c(O)c3)O[C@H](CO)[C@H]2OC(=O)/C=C/c2ccc(O)c(O)c2)[C@H](O)[C@H](O)[C@H]1O [ACETOSIDE]	85.4	76.9 (≈ 123 µM)	–	–	–
2.46 (≈ 4.14 µM)	COC(=O)C1=CO[C@@H](O[C@@H]2O[C@H](CO)[C@@H](O)[C@H](O)[C@H]2O)[C@H]2[C@@H]1[C@H](OC(=O)/C=C/c1ccc(O)cc1)C[C@]2(C)OC(C)=O	17	42 (≈ 70.6 µM)	–	–	–
–	COC(=O)C1=CO[C@@H](O[C@@H]2O[C@H](CO)[C@@H](O)[C@H](O)[C@H]2O)[C@H]2[C@@H]1[C@H](O)C[C@]2(C)OC(C)=O [BARLERIN]	–	–	Not Active	inactive	Not Active
